Source: ChEMBL document CHEMBL2069177, “A prospective cross-screening study on G-protein-coupled receptors: lessons learned in virtual compound library design” (J Med Chem, 2012)

Target: Beta-2 adrenergic receptor (Homo sapiens, UniProt P07550)
Assay: Displacement of [3H]dihydroalprenolol from human ADRB2 expressed in HEK293T cells after 1 hr by liquid scintillation counter
Type: cell-based, HEK-293T
Method in brief: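 HEK293T cells transiently transfected with ADRB2 using PEI, harvested 48 h later for membranes. Membranes incubated at room temperature for 1 h with 1 nM [3H]-dihydroalprenolol in HEPES pH 7.4 with CaCl2, MgCl2, NaCl and 0.5% BSA. Filtered on GF/C presoaked in PEI, washed with ice-cold buffer plus 500 mM NaCl. Compounds giving ≥50% inhibition at 10 µM went to concentration-response curves. Ki by nonlinear regression, n=3 in triplicate.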

Sequence of Beta-2 adrenergic receptor (P07550 whole entry): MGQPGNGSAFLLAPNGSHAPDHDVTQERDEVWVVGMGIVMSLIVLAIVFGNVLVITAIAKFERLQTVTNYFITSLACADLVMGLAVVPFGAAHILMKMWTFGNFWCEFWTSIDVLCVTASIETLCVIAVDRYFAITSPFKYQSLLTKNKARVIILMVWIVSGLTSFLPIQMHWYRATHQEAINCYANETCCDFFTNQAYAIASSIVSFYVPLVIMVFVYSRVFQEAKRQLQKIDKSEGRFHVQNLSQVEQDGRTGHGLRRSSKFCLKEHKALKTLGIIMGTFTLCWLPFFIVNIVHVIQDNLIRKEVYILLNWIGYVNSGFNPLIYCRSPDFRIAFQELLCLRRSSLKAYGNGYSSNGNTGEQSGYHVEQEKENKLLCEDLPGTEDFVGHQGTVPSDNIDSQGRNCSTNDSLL

**Q.** Cc1ccc(C)c(OCC(O)CNC2CCCC2)c1 (configuration not stated) was tested. Which Ki did it give?
**A.** 2 µM

**Q.** With Cc1ccc(C(C)C)c(OCC(O)CN2CCCCC2)c1 (configuration not stated) as the molecule, how does the Ki read?
**A.** 0.794 µM

**Q.** Cc1ccc(C(C)C)c(OCC(O)CN2CCN(CCO)CC2)c1 (configuration not stated) was tested. Which Ki did it give?
**A.** 39.8 µM

**Q.** How did the Ki turn out when Cc1nc2ccc(O)c(CN(C)C)c2[nH]1 was run?
**A.** 25.1 µM

**Q.** Which Ki does the source give for CC(=O)c1c(CSc2ccccc2)oc2ccc(O)c(CN(C)C)c12 here?
**A.** 39.8 µM

**Q.** For O=C1Cc2ccccc2Sc2c(OCCN3CCCCC3)cccc21, which Ki is on record?
**A.** 794 µM

Target: Adenosine receptor A2a (Homo sapiens, UniProt P29274)
Sequence (P29274 whole entry): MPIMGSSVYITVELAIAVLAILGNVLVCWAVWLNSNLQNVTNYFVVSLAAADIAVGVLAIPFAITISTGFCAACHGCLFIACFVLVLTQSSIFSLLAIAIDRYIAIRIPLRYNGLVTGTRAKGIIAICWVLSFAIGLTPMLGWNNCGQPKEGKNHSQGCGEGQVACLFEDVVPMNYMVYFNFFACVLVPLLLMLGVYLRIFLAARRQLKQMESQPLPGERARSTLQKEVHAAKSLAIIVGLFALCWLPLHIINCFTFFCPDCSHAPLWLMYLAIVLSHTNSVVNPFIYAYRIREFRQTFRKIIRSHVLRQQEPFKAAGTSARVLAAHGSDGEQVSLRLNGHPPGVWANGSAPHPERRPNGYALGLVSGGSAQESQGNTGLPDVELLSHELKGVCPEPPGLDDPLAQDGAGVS
Assay: Displacement of [3H]ZM241385 from human AA2AR expressed in HEK293T cells after 2 hrs by liquid scintillation counter
Type: cell-based, HEK-293T
Method in brief: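 Membranes of HEK293T cells stably expressing AA2AR (40 µg protein) incubated with 1.7 nM (final) [3H]ZM241385 in 50 mM Tris·HCl pH 7.4, 2 h at 25 °C with shaking. Nonspecific binding defined with 100 µM CGS21680. Filtered over GF/B, washed three times with ice-cold buffer. Compounds giving ≥50% inhibition at 10 µM went to concentration-response curves. pKi values, n=3 in duplicate.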

**Q.** Which Ki does the source give for O=C1c2ccccc2C(=O)c2cc(OCC(O)CN3CCCCC3)ccc21 (configuration not stated) here?
**A.** 5.01 µM

**Q.** Nc1ccc(C(=O)Nc2ccc(O)c(-c3nc4ccccc4[nH]3)c2)cc1 was tested. Which Ki did it give?
**A.** 1.58 µM

**Q.** Which Ki does the source give for N#C/C(=N\Nc1ccc(S(N)(=O)=O)cc1)c1nc2ccccc2[nH]1 here?
**A.** 5.01 µM

**Q.** Which Ki does the source give for COc1cc(/C=N/Nc2ncnc3sc4c(c23)CCCC4)ccc1O here?
**A.** 5.01 µM

**Q.** With Cc1nc2[nH]c3ccccc3n2c(=O)c1CCOC(=O)C1CCCCC1 as the molecule, how does the Ki read?
**A.** 2.51 µM

**Q.** With Cc1n[nH]c(C)c1S(=O)(=O)N1CCC(C(=O)Nc2nc3c(C)cccc3s2)CC1 as the molecule, how does the Ki read?
**A.** 1 µM

**Q.** How did the Ki turn out when CC1CCN(C(=O)c2ccc3c(=O)[nH]c4c(-c5ccccc5)nnn4c3c2)CC1 was run?
**A.** 2.51 µM

**Q.** N/C(=N\C(=O)CN1C(=O)C2CCCCC2C1=O)Nc1nc2ccccc2s1 (configuration not stated) was tested. Which Ki did it give?
**A.** 5.01 µM

**Q.** Cc1cccc2sc(NC(=O)CNS(=O)(=O)c3cccs3)nc12 was tested. Which Ki did it give?
**A.** 1.58 µM

**Q.** With N=C(NC(=O)C(Cc1ccccc1)N1C(=O)c2ccccc2C1=O)Nc1nc2ccccc2o1 (configuration not stated) as the molecule, how does the Ki read?
**A.** 3.98 µM

**Q.** Which Ki does the source give for COCC1=CC(O)N=C(Nc2nc(C)c3ccccc3n2)N1 (configuration not stated) here?
**A.** 0.631 µM

**Q.** Which Ki does the source give for CCOC(=O)c1nc[nH]c1/N=N/c1c(O)ccc2ccccc12 here?
**A.** 1.26 µM

**Q.** For CC1=C(C(=O)Nc2nc3ccccc3s2)C(c2ccco2)C(C#N)=C(SCC(N)=O)N1 (configuration not stated), which Ki is on record?
**A.** 6.31 µM

**Q.** With Cc1cc(NC(=O)CSc2nc3ccccc3c3nc4ccccc4n23)n[nH]1 as the molecule, how does the Ki read?
**A.** 0.631 µM

**Q.** With O=C(CCN1C(=O)c2ccccc2C1=O)Nc1nc2ccccc2s1 as the molecule, how does the Ki read?
**A.** 5.01 µM

**Q.** CCCc1nn(C)c2c(=O)[nH]c(-c3cc(S(=O)(=O)N4CCN(C)CC4)ccc3OCC)nc12 [SILDENAFIL] was tested. Which Ki did it give?
**A.** 0.2 µM

**Q.** How did the Ki turn out when N#CCSc1nc2cc(C(=O)N3CCC(C(N)=O)CC3)ccc2c2nc3ccccc3n12 was run?
**A.** 1 µM

**Q.** With Cc1ccc2[nH]c3nc(SCC(=O)Nc4ncc(C)s4)nnc3c2c1 as the molecule, how does the Ki read?
**A.** 3.98 µM

Target: Sphingosine 1-phosphate receptor 1 (Homo sapiens, UniProt P21453)
Sequence (P21453 whole entry): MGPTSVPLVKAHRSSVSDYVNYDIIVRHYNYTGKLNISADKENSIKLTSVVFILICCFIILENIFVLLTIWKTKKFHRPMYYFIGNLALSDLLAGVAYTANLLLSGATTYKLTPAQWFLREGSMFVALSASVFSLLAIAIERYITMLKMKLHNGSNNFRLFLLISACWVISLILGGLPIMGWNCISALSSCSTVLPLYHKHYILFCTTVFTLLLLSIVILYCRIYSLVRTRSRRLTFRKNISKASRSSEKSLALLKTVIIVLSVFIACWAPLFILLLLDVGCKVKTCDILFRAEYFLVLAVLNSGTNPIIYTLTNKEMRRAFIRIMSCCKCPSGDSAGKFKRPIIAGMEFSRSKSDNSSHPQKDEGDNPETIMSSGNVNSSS
Assay: Induction of beta-arrestin2 recruitment to human S1PR1 expressed in CHOK1 cells after 2 hrs by beta-galactosidase assay
Type: cell-based, CHO-K1
Method in brief: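 PathHunter enzyme-fragment-complementation CHO-K1 S1PR1 β-arrestin cells seeded at 10,000/well in OPTI-MEM and held overnight at 37 °C. Compound added for 2 h at 37 °C, then 1 h at room temperature. Lysed with detection reagent and read by chemiluminescence after 2 h dark. Recruitment referenced to AUY954 (1 µM). Hits with ≥30% recruitment went to dose-response. pEC50, n=1 in triplicate.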

**Q.** With Cc1ccc(S(=O)(=O)Nc2nc3n(n2)C(c2ccccc2)C=C(c2ccccc2)N3)cc1 (configuration not stated) as the molecule, how does the EC50 read?
**A.** 50.1 µM

**Q.** Which EC50 does the source give for CC(=O)N1CCc2cc(Br)cc(S(=O)(=O)N3CCC(O)(c4cccc(C(F)(F)F)c4)CC3)c21 here?
**A.** 31.6 µM

**Q.** For O=C(Nc1nc2ccc(-c3nc4ccccc4[nH]3)cc2s1)C1CCCCC1, which EC50 is on record?
**A.** 20 µM
